Measured values: ChEMBL document CHEMBL4689842, “EUbOPEN Chemogenomics Library wave 1” (2021)
“And” between values parts separate entries of the source, which are not always exact repeats. Equal values may be shown once.

Tested on: HEK-293T
Assay: Multiplex assay against HEK293T;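 as to Population Tubulin-Different-Phenotype (%): share of the cells with healthy nuclei that show this phenotype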
Type: toxicity, cell-based
Conditions: human
In short: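 Phenotypes for tubulin, mitochondrial mass and membrane permeability are expressed as per cents of healthy-nucleus cells. Cells were stained live at seeding with Hoechst33342, BioTracker Green Microtubule Cytoskeleton Dye, MitoTracker Red and Annexin V Alexa Fluor 680, then imaged after compound addition on a CQ1 microscope at 37°C and 5% CO2. Machine-learning gating in CellPathfinder separated Hoechst high-intensity objects from normal cells, divided normal cells by nuclear state (healthy, pyknosed, fragmented) and divided pyknosed cells into mitotic or apoptotic.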

[1] = 12 h, 1 µM, compound concentration 1 uM, replicate 1
[2] = 12 h, 1 µM, compound concentration 1 uM, replicate 2
[3] = 24 h, 1 µM, compound concentration 1 uM, replicate 1
[4] = 24 h, 1 µM, compound concentration 1 uM, replicate 2
[5] = 12 h, 10 µM, compound concentration 10 uM, replicate 1
[6] = 12 h, 10 µM, compound concentration 10 uM, replicate 2
[7] = 24 h, 10 µM, compound concentration 10 uM, replicate 1
[8] = 24 h, 10 µM, compound concentration 10 uM, replicate 2

## CC(C)C(=O)Nc1n[nH]c2cc(-c3cccc(NS(=O)(=O)C4CC4)c3)ccc12
[1]
  Population Apoptotic (%): 21%
  Population Fragmented Nuclei (%): 16% and 10%
  Population Healthy Nuclei (%): 61% and 63%
  Population Hoechst High Intensity Objects (%): 10% and 14%
  Population Membrane Permeable-Phenotype (%): 4%
  Population Mitochondria Different-Phenotype (%): 4% and 6%
  Population Mitotic Cells (%): 78%
  Population Normal (%): 89% and 85%
  Population Pyknosed Nuclei (%): 22% and 25%
  Population Tubulin-Different-Phenotype (%): 1% and 4%
  Total Cell Count: 541 and 686
[2]
  Population Apoptotic (%): 12% and 8%
  Population Fragmented Nuclei (%): 4% and 6%
  Population Healthy Nuclei (%): 85% and 89%
  Population Hoechst High Intensity Objects (%): 3% and 1%
  Population Membrane Permeable-Phenotype (%): 1%
  Population Mitochondria Different-Phenotype (%): 13% and 7%
  Population Mitotic Cells (%): 87% and 91%
  Population Normal (%): 96% and 98%
  Population Pyknosed Nuclei (%): 9% and 4%
  Population Tubulin-Different-Phenotype (%): 7%
  Total Cell Count: 1247 and 1614
[3]
  Population Apoptotic (%): 14% and 20%
  Population Fragmented Nuclei (%): 11%
  Population Healthy Nuclei (%): 80% and 75%
  Population Hoechst High Intensity Objects (%): 6% and 10%
  Population Membrane Permeable-Phenotype (%): 8% and 6%
  Population Mitochondria Different-Phenotype (%): 3% and 5%
  Population Mitotic Cells (%): 85% and 79%
  Population Normal (%): 93% and 89%
  Population Pyknosed Nuclei (%): 8% and 13%
  Population Tubulin-Different-Phenotype (%): 4% and 8%
  Total Cell Count: 620 and 701
[4]
  Population Apoptotic (%): 4% and 12%
  Population Fragmented Nuclei (%): 22% and 8%
  Population Healthy Nuclei (%): 76% and 86%
  Population Hoechst High Intensity Objects (%): 3% and 4%
  Population Membrane Permeable-Phenotype (%): 5% and 2%
  Population Mitochondria Different-Phenotype (%): 1% and 6%
  Population Mitotic Cells (%): 95% and 87%
  Population Normal (%): 96% and 95%
  Population Tubulin-Different-Phenotype (%): 15%
  Total Cell Count: 2835 and 1472

## Cn1cncc1[C@@](O)(COc1ccc(C#N)cc1-c1ccc(OC(F)(F)F)cc1)c1ccc(C#N)cc1 [A-108]
[5]
  Population Apoptotic (%): 23% and 20%
  Population Fragmented Nuclei (%): 11% and 16%
  Population Healthy Nuclei (%): 51% and 64%
  Population Hoechst High Intensity Objects (%): 11% and 14%
  Population Mitochondria Different-Phenotype (%): 8% and 4%
  Population Mitotic Cells (%): 76% and 79%
  Population Normal (%): 88% and 85%
  Population Pyknosed Nuclei (%): 36% and 18%
  Total Cell Count: 827 and 582
[6]
  Population Apoptotic (%): 12% and 14%
  Population Fragmented Nuclei (%): 3% and 9%
  Population Healthy Nuclei (%): 77% and 85%
  Population Hoechst High Intensity Objects (%): 4% and 2%
  Population Mitochondria Different-Phenotype (%): 19% and 7%
  Population Mitotic Cells (%): 87% and 85%
  Population Normal (%): 95% and 97%
  Total Cell Count: 1209 and 1952
[7]
  Population Apoptotic (%): 25% and 12%
  Population Fragmented Nuclei (%): 10% and 12%
  Population Healthy Nuclei (%): 60% and 78%
  Population Hoechst High Intensity Objects (%): 10%
  Population Mitochondria Different-Phenotype (%): 4%
  Population Mitotic Cells (%): 75% and 87%
  Population Normal (%): 89%
  Total Cell Count: 759 and 650
[8]
  Population Apoptotic (%): 8% and 5%
  Population Healthy Nuclei (%): 73% and 71%
  Population Hoechst High Intensity Objects (%): 4% and 3%
  Population Mitochondria Different-Phenotype (%): 9% and 2%
  Population Mitotic Cells (%): 91% and 95%
  Population Normal (%): 95% and 96%
  Population Tubulin-Different-Phenotype (%): 97%
  Total Cell Count: 1251 and 3226
